Experimental data collected from several papers.
Target: Eukaryotic translation initiation factor 2-alpha kinase 1 (EIF2AK1, Homo sapiens, UniProt Q9BQI3)

Structure (SMILES) | effect on | technique | tested at | remaining binding
C[C@@H](c1cccc(C#N)c1)n1cc(Cl)cc(C(N)=O)c1=N | cell-free assay | competition with immobilised ligand | 1 µM | 95%
COc1ncc2cc3ccccc3nc2c1C#N | cell-free assay | competition with immobilised ligand | 5 µM | 100%
CO[C@@H](C)c1c(Nc2ccc([C@H](N(C)C(=O)C3CCS(=O)(=O)CC3)C(F)(F)F)cc2)cnc2cc(Cl)nn12 | cell-free assay | competition with immobilised ligand | 1 µM | 100%
CN(C)c1nccc(-c2cnc3ncccn23)n1 | binding |  | 1 µM | 69%
O=C(NCC1CCOCC1)c1n[nH]cc1NC(=O)c1c(F)cccc1F | binding | competition with immobilised ligand | 1 µM | 87%
CN(c1nccc(-c2cnn3ncccc23)n1)C1CC1 | binding |  | 1 µM | 100%
Cc1nc(N2CC[C@@H](O)C2)ncc1-c1cc(C(F)(F)F)cc2[nH]ncc12 | binding | competition with immobilised ligand | 1 µM | 98%
COc1cnc(Nc2cccc(S(N)(=O)=O)c2)nc1N1CCN(c2ccccc2)CC1 | binding | competition with immobilised ligand | 1 µM | 100%
N[C@H]1CCN(c2nccc(-c3cnn4ncccc34)n2)C1 | binding |  | 1 µM | 78%
COc1cnc(Nc2cccc(S(N)(=O)=O)c2)nc1N1CCN(c2ccccc2)C(=O)C1 | binding | competition with immobilised ligand | 1 µM | 89%
O=C(c1ccc(Nc2ncc(Cl)c(-c3ccc(Cl)s3)n2)cc1)N1CCC(N2CCCC2)CC1 | binding | competition with immobilised ligand | 1 µM | 86%
Cc1cnn2ncc(-c3ccnc(N(C)C)n3)c2c1 | binding |  | 1 µM | 84%
O=C(c1ccc(Nc2ncc(Cl)c(-c3cc4ccccc4s3)n2)cc1)N1CCC(N2CCCC2)CC1 | binding | competition with immobilised ligand | 1 µM | 90%
CC(=O)C1=C(C)N(c2cccc(C(F)(F)F)c2)C(=O)N[C@@H]1c1ccc(C#N)nc1 | cell-free assay | competition with immobilised ligand | 1 µM | 100%
O=C(NCCCN1CCOCC1)c1ccc(Nc2ncc(Cl)c(-c3ccc(Cl)s3)n2)cc1 | binding | competition with immobilised ligand | 1 µM | 97%
C[C@H](c1ccc(F)cc1)N(Cc1cccc(C(=O)O)c1)C(=O)c1cnc2ccccc2c1 | cell-free assay | competition with immobilised ligand | 1 µM | 84%
F[C@@H]1CCN(c2nccc(-c3cnn4ncccc34)n2)C1 | binding |  | 1 µM | 100%
CN1CCN(c2cnc3c(C4CCN(C(=O)c5ccc(OC(F)(F)F)cc5N)CC4)ncnc3c2)CC1 | cell-free assay | competition with immobilised ligand | 1 µM | 100%
CN(C)c1ncc(F)c(-c2cnn3ncccc23)n1 | binding |  | 1 µM | 100%
CCN1CCN(Cc2ccc(C(=O)Nc3ccc(C)c(Oc4ccc5c(c4)CC(=O)N5)c3)cc2C(F)(F)F)CC1 | binding | competition with immobilised ligand | 1 µM | 100%
O=C(NCc1ncc(C(F)(F)F)cc1Cl)c1ccc2c(c1)C1(CCS(=O)(=O)CC1)[C@@H](C1CC1)N2S(=O)(=O)c1ccc(F)cc1 | cell-free assay | competition with immobilised ligand | 1 µM | 94%
C[C@@H]1CCN(c2nccc(-c3cnn4ncccc34)n2)C1 | binding |  | 1 µM | 79%
